From ChEMBL document CHEMBL1156500, “Characterization of the metabolic activation of hepatitis C virus nucleoside inhibitor beta-D-2'-Deoxy-2'-fluoro-2'-C-methylcytidine (PSI-6130) and identification of a novel active 5'-triphosphate species” (J Biol Chem, 2007)
Calls of active or inactive are those of the source. The calls are words filed in the database; no cut-off is given here.

Key:
Hepatitis C virus [1] = assay: Antiviral activity against HCV 1b Con1 in 2209-23 cells upto 100 uM after 72 hrs by luciferase based replicon assay; type: functional, organism-based; conditions: Hepacivirus hominis, genotype 1b Con 1
Summary of the method: (§1)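 Huh7-derived 2209-23 cells carrying a bicistronic genotype 1b Con1 subgenomic HCV replicon with a Renilla luciferase reporter of RNA replication. Cells were exposed to compound for 72 h, and dose-dependent reduction of luciferase activity was measured to give IC50.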

Hepatitis C virus [2] = assay: Antiviral activity against HCV 1b Con1 in 2209-23 cells after 72 hrs by luciferase based replicon assay; type: functional, organism-based, Hepacivirus hominis; conditions: genotype 1b Con 1, 2209-23, 72 h; summary of the method: as §1
Hepatitis C virus [3] = assay: Inhibition of RNA synthesis activity of […]; parameters: species or system Hepatitis C virus subtype 1b, Con1
Hepatitis C virus [4] = assay: Inhibition of RNA synthesis activity of […] 1b Con1 replicase; parameters: species or system Hepatitis C virus subtype 1b
Summary of the method: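 Membrane-associated native replication complexes were isolated from 2209-23 replicon cells, with 20 μl reactions. One format used 2.5×10^6 cell equivalents for 60 min. The other used 3.1×10^6 cell equivalents for 90 min in 50 mM HEPES pH 7.5, 5 mM MgCl2, actinomycin D, 1 mM ATP/GTP/CTP, 0.4 μM [α-33P]UTP and a creatine phosphate regeneration system.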

Hepatocyte = assay: Drug uptake in human hepatocyte assessed as time needed for triphosphate to be reduced to half of maximum level; type: ADME, cell-based, Liver; conditions: hepatocytes
Summary of the method: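 Hepatocytes from 4 donors were loaded for 24 h with 2 μM 3H-drug (10 μCi/ml), washed, and placed in drug-free medium. Duplicate samples were taken 0–72 h later and analysed for triphosphates by radio-HPLC. Half-life came from a single-phase exponential decay fit, mean ± S.D. (n = 4).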

C[C@@]1(F)[C@H](O)[C@@H](CO)O[C@H]1n1ccc(=O)[nH]c1=O was tested, and the Activity (Hepatitis C virus [1]) was “inactive” and the IC50 (Hepatitis C virus [2]) was > 100000 nM.
Compound C[C@@]1(F)[C@H](O)[C@@H](COP(=O)(O)OP(=O)(O)OP(=O)(O)O)O[C@H]1n1ccc(N)nc1=O [PSI-6130-TP] has a Ki (Hepatitis C virus [3]) of 23 nM, an IC50 (Hepatitis C virus [3]; Hepatitis C virus, Con1) of 130 nM and an IC50 (Hepatitis C virus [4]) of 340 nM. For the same compound, the t1/2 (Hepatocyte) was 4.7 h.
Compound O=c1ccn([C@@H]2O[C@H](COP(=O)(O)OP(=O)(O)OP(=O)(O)O)[C@@H](O)[C@H]2O)c(=O)[nH]1 has a Km (Hepatitis C virus [3]; Hepatitis C virus subtype 1b, Con1) of 0.37 µM.
